Measured values from different studies.
Protocols differ between the studies behind these lines.
Target: Tyrosine-protein kinase receptor TYRO3 (TYRO3, Homo sapiens, UniProt Q06418)
One construct used (Q06418 41-890): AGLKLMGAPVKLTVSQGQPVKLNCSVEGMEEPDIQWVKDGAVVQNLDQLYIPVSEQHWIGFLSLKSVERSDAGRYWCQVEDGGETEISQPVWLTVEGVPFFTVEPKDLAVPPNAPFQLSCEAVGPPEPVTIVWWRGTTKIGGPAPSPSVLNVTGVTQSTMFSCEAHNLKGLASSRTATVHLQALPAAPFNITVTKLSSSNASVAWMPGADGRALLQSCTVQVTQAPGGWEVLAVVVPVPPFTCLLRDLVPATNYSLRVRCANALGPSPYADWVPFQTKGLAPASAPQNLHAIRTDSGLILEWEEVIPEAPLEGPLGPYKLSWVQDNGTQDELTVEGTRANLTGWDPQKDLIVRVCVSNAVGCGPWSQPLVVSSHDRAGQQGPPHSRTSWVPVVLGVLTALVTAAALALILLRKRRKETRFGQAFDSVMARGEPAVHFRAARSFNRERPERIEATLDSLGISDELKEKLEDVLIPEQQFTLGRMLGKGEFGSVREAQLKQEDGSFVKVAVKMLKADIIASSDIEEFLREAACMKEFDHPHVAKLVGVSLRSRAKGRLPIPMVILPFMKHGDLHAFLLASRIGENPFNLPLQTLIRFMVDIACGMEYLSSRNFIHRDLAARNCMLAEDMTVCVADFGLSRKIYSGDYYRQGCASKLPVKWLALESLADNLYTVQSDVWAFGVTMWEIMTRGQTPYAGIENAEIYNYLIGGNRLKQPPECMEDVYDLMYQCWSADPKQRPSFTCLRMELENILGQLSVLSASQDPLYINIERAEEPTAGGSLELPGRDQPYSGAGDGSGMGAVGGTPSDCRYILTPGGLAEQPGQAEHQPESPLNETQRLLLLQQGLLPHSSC

O=C(NCCCN1CCOCC1)c1ccc(Nc2nccc(-c3cc4ccccc4s3)n2)cc1 has a remaining binding of 90% (binding; competition with immobilised ligand; 1 µM).
CN(C)c1ncc(F)c(-c2cnn3ncccc23)n1 gave a remaining binding of 75% (binding; 1 µM).
With CCC(=N\O)/C(C)=C/c1ccc(F)cc1 the remaining binding was 100% (cell-free assay; competition with immobilised ligand; 1 µM).
For F[C@@H]1CCN(c2nccc(-c3cnn4ncccc34)n2)C1, the remaining binding was 89% (binding; 1 µM).
CNC(=O)[C@@H]1CC[C@@H](n2c(-c3ccc4cnccc4c3)nc3ccc(C(=O)NCc4cccc(C(N)=O)c4)cc32)C1 has a remaining binding of 100% (binding; competition with immobilised ligand; 1 µM).
The remaining binding of O=C(c1ccc(Nc2nccc(-c3cc4ccccc4s3)n2)cc1)N1CCC(N2CCCC2)CC1 is reported as 95% (binding; competition with immobilised ligand; 1 µM).
For COc1ccc2c(c1)O[C@@H](c1ccc(OC)c(OC)c1)C[C@H]2NC(=O)C1(c2ccc3c(c2)OC(F)(F)O3)CC1, the remaining binding was 97% (cell-free assay; competition with immobilised ligand; 1 µM).
With CN(c1nccc(-c2cnn3ncccc23)n1)C1CC1 the remaining binding was 83% (binding; 1 µM).
COc1cnc(Nc2cccc(S(N)(=O)=O)c2)nc1N1CCN(c2ccccc2)CC1 gave a remaining binding of 72% (binding; competition with immobilised ligand; 1 µM).
For O=c1nc(-c2ccccn2)sc2ccccc12, the remaining binding was 80% (cell-free assay; competition with immobilised ligand; 1 µM).
For O=C(Nc1c[nH]nc1C(=O)NC1CCNCC1)c1cc(F)cc(F)c1, the remaining binding was 100% (binding; competition with immobilised ligand; 1 µM).
For Nc1c(C(=O)NCc2ccc(C(=O)NCCCC3CCCCC3)cc2)cnn1-c1ccccc1, the remaining binding was 100% (cell-free assay; competition with immobilised ligand; 0.1 µM).
For C[C@@H]1CCN(c2nccc(-c3cnn4ncccc34)n2)C1, the remaining binding was 100% (binding; 1 µM).
O=C(c1ccc(Nc2ncc(Cl)c(-c3cc4ccccc4s3)n2)cc1)N1CCC(N2CCCC2)CC1 gave a remaining binding of 44% (binding; competition with immobilised ligand; 1 µM).
For Cc1cnn2ncc(-c3ccnc(N(C)C)n3)c2c1, the remaining binding was 100% (binding; 1 µM).
C=CC(=O)N1CCC(C(=O)NCC(=O)N2CCN(c3nc(-c4cnc(N)nc4C(F)F)nc(N4CCOCC4)n3)CC2)CC1 gave a remaining binding of 100% (binding; competition with immobilised ligand; 1 µM).
With FC(F)(F)Oc1cccc(-c2cnc3ccc(-c4ccncc4)nn23)c1 the remaining binding was 83% (cell-free assay; competition with immobilised ligand; 5 µM).
With NS(=O)(=O)c1cc(NC(=O)C2(c3ccccc3Cl)CC2)ccc1Oc1cccc(Cl)c1 the remaining binding was 100% (cell-free assay; competition with immobilised ligand; 1 µM).
For COc1ncc2cc3ccccc3nc2c1C#N, the remaining binding was 96% (cell-free assay; competition with immobilised ligand; 5 µM).
For N[C@@H]1CCN(c2nccc(-c3cnn4ncccc34)n2)C1, the remaining binding was 100% (binding; 1 µM).
C[C@@H](c1ccc(-n2cnc3c(N)ncnc32)cc1)N1CCc2nn(C)c(Cc3ccccc3)c2C1=O has a remaining binding of 100% (binding; competition with immobilised ligand; 0.1 µM).
With CS(=O)(=O)NCC[C@H](NC(=O)c1cncc2c1cnn2-c1ccc(F)cc1)c1ccnc(S(C)(=O)=O)c1 the remaining binding was 94% (cell-free assay; competition with immobilised ligand; 1 µM).
